Active and inactive are the calls of the source. The calls are words filed in the database; no cut-off is given here.

For data set [1], the target named is arabinose 5-phosphate isomerase (Escherichia coli) (UniProt P45395). Nature of the data set: Inhibitory activity against Arabinose-5-phosphate isomerase at a concentration of 12 mM; Not active.
Data set [2] concerns the target T1, Arabinose 5-phosphate isomerase KdsD (Salmonella typhimurium (strain LT2 / SGSC1412 / ATCC 700720), UniProt Q8ZLS1).
T1 sequence (Q8ZLS1 whole entry): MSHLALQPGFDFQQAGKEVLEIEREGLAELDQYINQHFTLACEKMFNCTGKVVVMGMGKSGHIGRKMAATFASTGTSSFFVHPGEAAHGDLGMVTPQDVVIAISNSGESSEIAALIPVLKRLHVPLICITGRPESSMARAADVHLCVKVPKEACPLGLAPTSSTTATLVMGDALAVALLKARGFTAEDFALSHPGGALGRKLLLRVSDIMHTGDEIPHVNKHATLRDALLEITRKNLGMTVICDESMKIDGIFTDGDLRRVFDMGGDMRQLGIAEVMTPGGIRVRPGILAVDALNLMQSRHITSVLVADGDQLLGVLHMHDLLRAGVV
Nature of the data set: Inhibitory activity against Arabinose-5-phosphate isomerase; Interfered. The gist of the method: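 Isomerase from E. coli B cells, purified 50-fold. Inhibitor and enzyme were preincubated 2 min at 37 °C in 0.1 M histidine buffer, pH 7.5. The reaction was started with 10 mM (stock) D-arabinose 5-phosphate or D-ribulose 5-phosphate. It was stopped at 0, 3, 6, 9 and 12 min with cysteine HCl, then H2SO4. Ketose was read at 540 nm by carbazole colour (30 min, 37 °C).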

In data set [3] the test system is arabinose 5-phosphate isomerase (Escherichia coli). Briefly: Inhibitory activity against Arabinose-5-phosphate isomerase at a concentration of 5 mM; Not active.
Data set [4] shares this test system. Briefly: Inhibitory activity against Arabinose-5-phosphate isomerase at a concentration of 6 mM; Not active.
Data set [5] deals with arabinose 5-phosphate isomerase (Escherichia coli) (UniProt P45395). Nature of the data set: Inhibitory activity against Arabinose-5-phosphate isomerase at a concentration of 2.4 mM; Not active.
Data set [6] relates to arabinose 5-phosphate isomerase (Escherichia coli). Nature of the data set: Inhibitory activity against Arabinose-5-phosphate isomerase at a concentration of 6 mM.
For data set [7] the test system is unchanged. Briefly: Inhibitory activity against Arabinose-5-phosphate isomerase; Not active.
In data set [8] the target is arabinose 5-phosphate isomerase (Escherichia coli) (UniProt P45395). Nature of the data set: Inhibitory activity against Arabinose-5-phosphate isomerase at a concentration of 3 mM; Not active.
The subject of data set [9] is arabinose 5-phosphate isomerase (Escherichia coli). Briefly: Inhibitory activity against Arabinose-5-phosphate isomerase at a concentration of 5 mM; NA = not active at 5.
The test system is the same in data set [10]. Nature of the data set: Inhibitory activity against Arabinose-5-phosphate isomerase at a concentration of 2 mM; Not active.
Data set [11] has the same test system. Nature of the data set: Inhibitory activity against Arabinose-5-phosphate isomerase at a concentration of 1.5 mM; Not active.
For data set [12] the test system is unchanged. Briefly: Inhibitory activity against Arabinose-5-phosphate isomerase; Unstable.
Compound in data set [13]: O=P(O)(O)OC[C@H]1O[C@@H](O)[C@@H](O)[C@@H]1O
Briefly: Inhibitory activity against Arabinose-5-phosphate isomerase. The conditions noted are these: Escherichia coli B.

Chain of arabinose 5-phosphate isomerase (Escherichia coli) (UniProt P45395) (P45395 whole entry, looked up): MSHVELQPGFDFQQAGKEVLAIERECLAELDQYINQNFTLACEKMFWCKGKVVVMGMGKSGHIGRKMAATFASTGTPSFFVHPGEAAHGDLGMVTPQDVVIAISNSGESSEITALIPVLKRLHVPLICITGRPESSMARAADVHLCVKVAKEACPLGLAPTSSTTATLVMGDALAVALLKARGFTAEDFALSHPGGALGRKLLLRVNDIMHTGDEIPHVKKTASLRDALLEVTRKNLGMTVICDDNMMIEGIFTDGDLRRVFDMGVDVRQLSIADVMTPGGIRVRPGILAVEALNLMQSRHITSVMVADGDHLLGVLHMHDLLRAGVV

On to `NS(=O)(=O)OC[C@H]1OC(=O)[C@H](O)[C@@H]1O`, for which the inhibition result in data set [1] was “inactive”.
As for `O=[N+]([O-])OC[C@H]1O[C@H](O)[C@@H](O)[C@@H]1O`, the “I 50” value in data set [2] is given as “Interfered”.
As for `O=P(O)(O)OCC1OC(O)C(F)C1O` (stereo not given), the inhibition result in data set [3] is “inactive”.
Turning to `O=C1O[C@H](CO)[C@@H](O)[C@H]1O`, the inhibition result in data set [4] is “inactive”.
Consider `O=P(O)(O)OCC(O)C(O)C(O)C(O)CO` (stereo not given), for which the inhibition result in data set [4] and in data set [5] was “inactive” each time.
For the molecule `O=C1O[C@H](CCl)[C@@H](O)[C@H]1O`, the inhibition in data set [6] was found to be 12%.
With `O=P(O)(O)OCC1OC(O)C(O)C1OCc1ccccc1` (stereo not given), the inhibition entry in data set [4] is “inactive”.
Turning to `O=C(O)C(=O)OC[C@H]1OC(=O)[C@H](O)[C@@H]1O`, the inhibition result in [7] is “inactive”.
With `COC1C(COP(=O)(O)O)OC(O)C1O` (stereo not given), the inhibition entry in data set [8] was “inactive”.
With `C[C@H]1OC(O)[C@H](O)[C@H]1O` (stereo not given in full), in data set [9], the inhibition entry is “inactive”.
For the molecule `O=P(O)(O)OCC1OC(O)CC1O` (stereo not given), the inhibition result in data set [10] is “inactive”.
With `O=P(O)(O)OCC(O)C(O)CCO` (stereo not given), in [11], the inhibition entry was “inactive”.
For the molecule `CC(=O)CC(=O)OC[C@H]1O[C@H](O)[C@@H](O)[C@@H]1O`, the “I 50” value in data set [12] is listed as “Unstable”.

B1: Arabinose 5-phosphate isomerase KdsD (Salmonella typhimurium (strain LT2 / SGSC1412 / ATCC 700720)), Q8ZLS1 (protein)
chain: MSHLALQPGFDFQQAGKEVLEIEREGLAELDQYINQHFTLACEKMFNCTGKVVVMGMGKSGHIGRKMAATFASTGTSSFFVHPGEAAHGDLGMVTPQDVVIAISNSGESSEIAALIPVLKRLHVPLICITGRPESSMARAADVHLCVKVPKEACPLGLAPTSSTTATLVMGDALAVALLKARGFTAEDFALSHPGGALGRKLLLRVSDIMHTGDEIPHVNKHATLRDALLEITRKNLGMTVICDESMKIDGIFTDGDLRRVFDMGGDMRQLGIAEVMTPGGIRVRPGILAVDALNLMQSRHITSVLVADGDQLLGVLHMHDLLRAGVV
With B1, in [13], the Km was 0.2 mM.

The record behind these values is ChEMBL document CHEMBL1122791, “Inhibition of arabinose 5-phosphate isomerase. An approach to the inhibition of bacterial lipopolysaccharide biosynthesis” (J Med Chem, 1984).
